proCasp7 act – counter-screen for procaspase-3 activators: activators of human procaspase-7; P55210; recombinant procaspase-7, Ac-DEVD-pNA absorbance 405 nm; D23A/D198A/D206A triple mutant, cannot self-cleave; scale: DMSO 0, 5 µM enzyme 100; activation, % at 8.5 µM; 0.093% of 330,000 active;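 active = percent activation above the screen-wide mean plus 3 SD, cut at about 25% in these data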
Target sequence (P55210 whole entry D23A/D198A/D206A): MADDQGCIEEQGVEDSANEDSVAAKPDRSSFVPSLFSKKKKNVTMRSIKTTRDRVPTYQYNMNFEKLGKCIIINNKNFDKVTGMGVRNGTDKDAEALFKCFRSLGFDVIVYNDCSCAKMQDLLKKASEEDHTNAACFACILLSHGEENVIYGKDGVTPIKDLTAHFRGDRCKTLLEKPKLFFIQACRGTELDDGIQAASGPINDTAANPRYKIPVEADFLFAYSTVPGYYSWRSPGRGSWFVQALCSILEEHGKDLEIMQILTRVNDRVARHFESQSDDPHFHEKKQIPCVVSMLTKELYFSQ
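Replicates: singlicate. Assay system: Procaspase-7 triple mutant (PC-7 D3A). Signal: 405 nm absorbance of p-nitroaniline. Times: 1 h preincubation, 2 h reaction. Buffer or medium: Zinc-free HEPES pH 7.4 with 300 mM NaCl, 0.01% Triton X-100. Also added: DEVD-pNA substrate. Benchmarks: DMSO wells as 0%, DMSO with 5 µM added PC-7 as 100%.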
procasp3 activ – activates human procaspase-3 | recombinant procaspase-3 D3A, Ac-DEVD-pNA absorbance 405 nm | 0.11% of 330,000 active | AID 463141 | activation, % at 8.5 µM | P42574;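 active = activation above the mean of all tested compounds plus 3 SD, cut at about 21% in these data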;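 note: 0% = DMSO alone and 100% = DMSO wells spiked with extra 5 µM PC-3 D3A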
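Test system: Procaspase-3 D3A mutant; medium: Zinc-free HEPES/NaCl buffer with 0.01% Triton X-100 at pH 7.4; reagent: DEVD-pNA substrate; doses: one concentration, 8.5 µM nominal, 0.8% DMSO; times: 1 h preincubation plus 2 h reaction at 25 °C; signal: Epi-absorbance at 405 nm of released p-nitroaniline, 0 and 120 min; replicates: singlicate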
A1 inh – inhibitors of the anti-apoptotic protein A1, read as caspase activation; MEF A1-2A-BIM cells, Caspase-Glo 3/7 luminescence, 3 h; percent of clofoctol response, vehicle zero; 0.066% of 330,000 active; caspase activation, % (concentration not given with the values); AID 2462;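 active = over half of replicate activation scores above 10%, or exactly half above 10 with the replicate mean above 10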
Rce1 inhib – yeast Ras-converting enzyme inhibition; Q03530; calls only; 0.27% of 290,000 active; yeast membranes, quenched prenylated peptide cleavage fluorescence;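 active = fall in fluorescence gain of 50% or more versus controls, with final raw signal at or below 3038400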;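 note: plate controls were neutral control wells for no effect and wells lacking membranes for full effect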
Target sequence (Q03530 whole entry, looked up): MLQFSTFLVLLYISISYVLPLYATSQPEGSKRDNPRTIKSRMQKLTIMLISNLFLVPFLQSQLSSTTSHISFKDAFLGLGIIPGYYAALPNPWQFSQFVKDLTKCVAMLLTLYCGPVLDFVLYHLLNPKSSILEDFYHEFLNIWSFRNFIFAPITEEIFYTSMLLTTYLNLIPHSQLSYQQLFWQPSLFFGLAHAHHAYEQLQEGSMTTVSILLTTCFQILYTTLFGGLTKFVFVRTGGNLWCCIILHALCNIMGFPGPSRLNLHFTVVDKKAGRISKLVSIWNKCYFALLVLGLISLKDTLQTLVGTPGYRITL
PolyA inh – blocks polyadenylation in yeast reporter cells; activity score, % at 12 µM; 0.02% of 300,000 active; S. cerevisiae SKY197-pL101 polyadenylation reporter, beta-gal luminescence; efflux-impaired pdr1/pdr3 knockout yeast; score 100 = 6 SD above DMSO;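 active = lowest replicate activity score at least 50, where 100 means six control SD above control mean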;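 note: yeast exposed to compound for 9 h at 30 °C; higher score means more reporter readthrough which indicates perturbed polyadenylation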
* marks the source's active call; other numbers are inactive results; i = inactive; u = inconclusive; x = no result shown; + = active, no number. An excerpt weighted towards active compounds, which were near 0.48% of everything screened.

SMILES	proCasp7 act	procasp3 activ	A1 inh	Rce1 inhib	PolyA inh
CN(C)S(=O)(=O)N1CCC(Oc2cccc(C(=O)N3CCCCCCC3)c2)CC1	-3	-7	1	i	-1
Cc1cc(C(=O)N[C@H](c2ccccc2)[C@@]2(C)C[C@@H]2[C@@H](C)C(=O)Nc2ccc3ccccc3c2)n(C)n1	-1	-5	2	+	-6
CCC(=O)Nc1cc(-c2nn(CC(=O)N3CCCCC3)c(=O)c3ccccc23)ccc1N1CCOCC1	6	-5	0	+	-21
CCN(CC)CCNC(=O)CSc1c2c(nc3cc(Cl)ccc13)CCCC2	-7	-3	1	+	-8
COCCN(C(=O)CSc1nnc(Nc2ccc(C)cc2)s1)c1c(N)n(CC(C)C)c(=O)[nH]c1=O	3	2	0	i	0
Cc1cccc(CS(=O)(=O)c2ncc(Cl)c(C(=O)Nc3nnc(C(C)C)s3)n2)c1	3	-9	8.1*	i	-12
CCCCN(C(=O)C1CCCC1)c1c(N)n(Cc2ccccc2)c(=O)[nH]c1=O	-2	-1	0	x	x
CC(=O)Nc1ccc(SCCN2CC[C@@H](C(C)(C)C)CCC2=O)cc1	-19	-10	4	x	x
CCCc1nnc(SCC(=O)Nc2nnc(CC)s2)n1CC1CCCO1 (centres undefined)	2	5	0	i	-13
Cc1ccc(C)c(NC(=O)CSc2nnc(-c3ccccc3)o2)c1	0	3	1	i	2
COc1cc(NC(=O)c2cccc(C)c2)ccc1NC(=O)c1cc2ccccc2o1	3	0	8.2*	i	10
O=C(COc1ccccc1[N+](=O)[O-])Nc1ccc(NC(=O)c2cc3ccccc3o2)cc1	1	3	7.5*	i	13
CCCCOC(=O)Nc1nc(C)c(C(=O)OCC)s1	7	9	-2	+	-16
COC(=O)C(C)Oc1cc(OC(C)C(=O)OC)c2c(-c3ccccc3)cc(=O)oc2c1 (centres undefined)	1	1	5.3*	i	8
CSc1ccc(C(=O)C2CCCN(C(=O)c3cccnc3SC)C2)cc1 (centres undefined)	6	7	0	+	-10
Nc1nonc1-n1nnc(C(=O)N/N=C/c2ccoc2)c1CSc1ccccc1	5	3	0	+	-15
COCc1cc(C)c(C#N)c(=S)[nH]1	-40	-27	0	i	-19
COC(=O)c1cc(C(=O)N2CCN(c3cccc(C)c3C)CC2)cc([N+](=O)[O-])c1	-2	-3	0	i	103*
COc1ccc(C2c3c(ncn(Cc4ccco4)c3=N)Oc3ccc4ccccc4c32)cc1 (centres undefined)	-3	-3	1	i	-13
O=C(Nc1cccc(CNCCc2c[nH]c3ccccc23)c1)c1ccccc1Cl	0	3	1	i	2
CN1CCN(Cc2c(C(=O)N/N=C/c3cccc(Br)c3)nnn2-c2nonc2N)CC1	5	2	1	+	6
COc1ccc(CCNC(=O)C2CCN(c3nccc(C)n3)CC2)cc1	5	4	0	x	-31
Oc1ccc(/C=N/n2cc(-c3ccccc3)[nH]c2=S)cc1	-18	-17	1	+	4
O=C(NCc1ccc(/C=N\NC(=O)C(=O)Nc2ccccc2Br)o1)C(=O)Nc1ccccc1	14	8	11*	i	8
CCn1c2ccccc2c2cc(/C=N/NC(=O)c3cc(O)cc(O)c3)ccc21	14	11	0	+	14
SMILES	proCasp7 act	procasp3 activ	A1 inh	Rce1 inhib	PolyA inh
COc1cc(C(=O)N2CCc3ccccc32)c([N+](=O)[O-])cc1OC	0	-10	-1	i	20
O=C(OC[C@@H]1CCCN2CCCC[C@H]12)c1cc2ccccc2oc1=O	7	-4	0	+	0
CCOCCN1CCN(C2c3ccccc3CSc3ccccc32)CC1 (centres undefined)	-5	-6	0	i	10
Cc1onc(-c2ccccc2Cl)c1C(=O)N(C)CC(=O)Nc1ccc(F)c(F)c1F	13	-4	1	i	13
CN(C)C(=O)COc1ccc2c3c(c(=O)oc2c1)CCCC3	5	0	0	i	4
COC(=O)CCN(C(=O)c1cccc([N+](=O)[O-])c1)c1ccccn1	5	-1	0	i	9
COCCCn1nnnc1SCC(=O)Nc1nc(C)c(C)s1	8	4	0	i	5
Cn1c2ccccc2c2cc(/C=N/NC(=O)c3ccc(O)cc3O)ccc21	9	18	1	i	12
COc1ccc(Cc2nc3ccc(C(=O)N4CCCC4)cc3o2)cc1	7	-6	1	+	-13
N#Cc1ccc(CSc2nnc(-c3c[nH]c4ccccc34)n2-c2ccccc2)cc1	-2	2	0	+	1
CC(C)c1cccc(-c2ccc3c(c2)S(=O)(=O)c2cccc(C(=O)NCc4ccccc4Cl)c2C3=O)c1	7	11	12*	x	x
O=C(N/N=C/c1ccc(O)cc1O)c1ccc(NC(=O)C2CCCCC2)cc1	9	48*	0	i	-6
CSc1ccc(/C=C/C(=O)OCC(=O)NC(C)C)cc1	0	1	0	+	-18
COc1cccc(CN(C(=O)COc2ccc(C)cc2)C2CCS(=O)(=O)C2)c1 (centres undefined)	4	-2	0	i	4
CCOc1ccc(-n2ccnc(SCC(=O)NC3CCCC3)c2=O)cc1	10	-7	0	+	4
Cc1nn2c(NCCN(C)C)c3c(nc2c1-c1ccccc1)CCCC3	6	-3	0	+	10
COc1ccc(-c2c(-c3ccsc3)oc3ccc(N4CCOCC4)cc23)cn1	0	9	u	+	14
NC(=NCCCCCCN=C(N)/N=C(\N)Nc1ccc(Cl)cc1)/N=C(\N)Nc1ccc(Cl)cc1	4	-4	4	+	7
O=C(COC(=O)/C=C/c1cn(-c2ccccc2)nc1-c1ccc2c(c1)OCCO2)NC1CCS(=O)(=O)C1 (centres undefined)	7	-4	0	+	-9
CCOc1ccc(CNC2CCCCCCC2)cc1OC	0	6	12*	i	-4
CCOC(=O)c1c(C)[nH]c(C(=O)Nc2cc(OCC)c(N3CCOCC3)cc2OCC)c1C	4	3	-1	x	x

Screening data as filed in PubChem BioAssay.
